Assay outcomes as filed in PubChem.
Rows were chosen to be rich in hits. Some 2.9% of all compounds tested hit in one or more screens of this group.
Wee1 stabilizer: Wee1 degradation inhibitors, primary screen, cell-based, HeLa, Wee1K328M-luciferase, luminescence. 220,000 tested, 1.2% active. Wee1-like protein kinase (Homo sapiens), P30291. AID 1321, 2008. reporter increase, % at 5 µM. HeLa Luc-Wee1K328M stability; 100% = proteasome inhibitor MG132 effect;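 active = activation above the mean of all tested compounds plus 3 SD, set per screening run, cut at about 8.8% in these data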;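 note: cells exposed to compound for 20 h before luminescence read; 0% = DMSO alone and 100% = MG132 at 30 µM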
proKLK7 act: proKLK7 zymogen activators, primary screen, biochemical, fluorescence intensity; purified proKLK7, EDANS-DABCYL substrate fluorescence; 100% is mature enzyme control, 0% vehicle; activation, % at 7 µM; 370,000 tested, 0.9% active; AID 652039, 2013;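 active = activation above the mean of all tested compounds plus 3 SD, computed per campaign excluding outliers beyond control limits, cut at about 13% in these data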
RanGTP-Imp inh: inhibitors of RanGTP-importin-beta interaction, primary screen, biochemical, FRET, CFP-Ran, YFP-importin-beta, homogeneous. cell-free CFP-Ran/YFP-importin-beta FRET ratio. inhibition, % (concentration not given with the values). 300,000 tested, 1.1% active;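 active = more than half of the replicate wells show a fall in the fluorescence ratio signal beyond about 16%, limit read from the data, passing the limit was not always enough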;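 note: 0% = DMSO wells and 100% = Ran loaded with GDP instead of GTP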
Runt-CBFb FRET: inhibitors of RUNX1 Runt–CBFb binding, primary screen, biochemical, FRET, Cerulean-Runt, Venus-CBFb, uHTS; Runt-related transcription factor 1 (Homo sapiens) + Core-binding factor subunit beta …; AID 1496, 2009; 220,000 tested, 0.46% active; Cerulean-Runt/Venus-CBFb FRET ratio 530/480, 1 h; inhibition, % at 20 µM;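 active = inhibition over about 50% at 20 µM in the single-dose screen, limit read from the data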;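 note: 0% = DMSO wells and 100% = excess unlabeled CBFb competitor control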
Target sequence (Q01196 whole entry, looked up): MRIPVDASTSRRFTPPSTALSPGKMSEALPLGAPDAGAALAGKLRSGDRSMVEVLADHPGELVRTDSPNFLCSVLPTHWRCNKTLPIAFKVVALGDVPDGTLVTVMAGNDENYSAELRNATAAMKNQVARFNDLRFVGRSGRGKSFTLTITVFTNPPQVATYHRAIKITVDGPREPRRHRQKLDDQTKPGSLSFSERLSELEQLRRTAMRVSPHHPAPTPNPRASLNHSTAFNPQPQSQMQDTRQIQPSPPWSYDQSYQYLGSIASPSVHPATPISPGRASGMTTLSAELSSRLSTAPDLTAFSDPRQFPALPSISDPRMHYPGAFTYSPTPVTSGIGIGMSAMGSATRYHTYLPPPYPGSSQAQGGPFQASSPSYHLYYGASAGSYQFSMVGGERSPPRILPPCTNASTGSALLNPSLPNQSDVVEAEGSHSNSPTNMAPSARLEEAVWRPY
Target sequence (Q13951 whole entry, looked up): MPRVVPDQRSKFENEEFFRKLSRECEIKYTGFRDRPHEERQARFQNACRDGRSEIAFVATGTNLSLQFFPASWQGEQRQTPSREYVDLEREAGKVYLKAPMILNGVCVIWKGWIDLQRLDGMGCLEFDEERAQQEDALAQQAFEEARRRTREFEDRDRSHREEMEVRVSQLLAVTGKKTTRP
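Assay system: Cerulean-Runt domain / Medium: Tris 50 mM pH 7.5, KCl, K2SO4, 0.01% BSA / Timing: protein complex preformed 1 h, compound exposure 1 h, room temperature, dark / Measured by: FRET, excitation 422 nm, emission at 530 and 480 nm / Evaluation: loss of energy transfer signal / Control set: 5 µM unlabeled CBFb as full-inhibition high control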
Runt-SMMHC FRET: inhibitors of RUNX1 Runt–CBFb-SMMHC binding, primary screen, biochemical, FRET, Cerulean-Runt, Venus-CBFb-SMMHC, uHTS | inhibition, % at 20 µM | Cerulean-Runt/Venus-CBFb-SMMHC FRET ratio 530/480, 1 h | 220,000 tested, 0.74% active;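 active = mean inhibition across duplicate retests at 20 µM reaching about 50%, limit read from the data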;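 note: 0% = DMSO wells and 100% = wells with excess untagged CBFb-SMMHC; inhibitors lower the FRET ratio by blocking Runt binding to CBFb-SMMHC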
AI-2 QS mod: Vibrio harveyi AI-2 quorum sensing modulators, primary screen, JMH597 strain, luminescence/OD600 ratio. AID 2094, 2009. 300,000 tested, 0.4% active. Vibrio harveyi JMH597 AI-2 luminescence/OD600 ratio, 9 h; active compounds read low; strain lacks LuxN and CqsS sensors; 0 = neutral-control median. activity change, % at 7.5 µM; in the data active = activity change below about -75%, passing the limit was not always enough;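 note: luminescence divided by OD600 gain over 9 h not by final OD600 alone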
* = called active by the depositor.

How did N#Cc1c(-c2ccccc2)cc2nc3ccccc3n2c1N do in these assays?
Wee1 stabilizer: -1; proKLK7 act: 12; RanGTP-Imp inh: 17*; Runt-CBFb FRET: 7; Runt-SMMHC FRET: 10; AI-2 QS mod: 2

How did CCCc1c(C(=O)Nc2cc(C(C)(C)C)on2)cnn1-c1ccccc1 do in these assays?
Wee1 stabilizer: 9.8*; proKLK7 act: 0; RanGTP-Imp inh: -3; Runt-CBFb FRET: -5; Runt-SMMHC FRET: 0; AI-2 QS mod: 7

What do the screens show for `COc1cccc(C(=O)C2CCCN(C/C=C/c3ccccc3OC)C2)c1` (configuration not stated)?
Wee1 stabilizer: -1; proKLK7 act: 0; RanGTP-Imp inh: -4; Runt-CBFb FRET: -2; Runt-SMMHC FRET: 0; AI-2 QS mod: 33

What do the screens show for `COc1ccc(N2CCCN(CC(=O)Nc3ccccc3C)CC2)cc1`?
proKLK7 act: 0

Results for CCOC(=O)c1c(NC(=S)Nc2ccccc2)sc2c1CCN(CC)C2 ?
Wee1 stabilizer: -3; proKLK7 act: 75*; RanGTP-Imp inh: 62*; Runt-CBFb FRET: 61*; Runt-SMMHC FRET: 152*; AI-2 QS mod: 10

How did Cc1cc2c(N=NC(=O)C3CC3c3ccccc3)c(O)[nH]c2cc1Br (configuration not stated) do in these assays?
Wee1 stabilizer: 0; proKLK7 act: 0; RanGTP-Imp inh: 6; Runt-CBFb FRET: -4; Runt-SMMHC FRET: -3; AI-2 QS mod: 22

What do the screens show for `CCCn1c(N)c(NCCN2CCOCC2)c(=O)n(CC(=O)NCc2ccccc2)c1=O`?
Wee1 stabilizer: 0; proKLK7 act: 0; RanGTP-Imp inh: 3; Runt-CBFb FRET: 1; Runt-SMMHC FRET: -5; AI-2 QS mod: 8

How did O=C(NCCc1cccnc1)c1cc(COc2ccc(F)cc2Cl)on1 do in these assays?
proKLK7 act: 0; RanGTP-Imp inh: 0; AI-2 QS mod: -31

What do the screens show for `O=C(Cc1ccc(S(=O)(=O)N2CCOCC2)s1)Nc1ccccc1N1CCCC1`?
proKLK7 act: -3; RanGTP-Imp inh: 19*; AI-2 QS mod: 21

How did O=c1cc(CN2CCN(Cc3ccc(F)cc3)C(CCO)C2)[nH]c2ccccc12 (configuration not stated) do in these assays?
proKLK7 act: 0; RanGTP-Imp inh: -3; AI-2 QS mod: 5

What do the screens show for `COc1ccc2c(c1)c(C(=O)CN1CCN(C(=O)c3ccco3)CC1)c(C)n2C`?
Wee1 stabilizer: -1; proKLK7 act: 0; RanGTP-Imp inh: 19*; Runt-CBFb FRET: -3; Runt-SMMHC FRET: -38; AI-2 QS mod: 5

How did COc1ccc(OC)c(N(CC(=O)N2CCCC2)S(=O)(=O)c2ccc(OC)c(OC)c2)c1 do in these assays?
Wee1 stabilizer: 1; proKLK7 act: 0; RanGTP-Imp inh: -3; Runt-CBFb FRET: -1; Runt-SMMHC FRET: -2; AI-2 QS mod: 26

Results for CC(C)CCOc1ccc(C2CC(=O)N(C)C2=O)cc1 (configuration not stated) ?
Wee1 stabilizer: 3; proKLK7 act: 0; RanGTP-Imp inh: -4; Runt-CBFb FRET: -4; Runt-SMMHC FRET: -3; AI-2 QS mod: -26

What do the screens show for `O=C(Cn1c2ccccc2c(=O)c2ccccc21)N/N=C/c1cc([N+](=O)[O-])ccc1N1CCCCCC1`?
Wee1 stabilizer: 0; proKLK7 act: 1; RanGTP-Imp inh: -4; Runt-CBFb FRET: -44; Runt-SMMHC FRET: -91; AI-2 QS mod: 10

Results for COC(=O)c1ccccc1S(=O)(=O)N1CCC(C(=O)N2CCC2)CC1 ?
proKLK7 act: 1

Results for COc1ccc(-c2csc(C)n2)cc1 ?
Wee1 stabilizer: 9.0*; proKLK7 act: 0; RanGTP-Imp inh: 0; Runt-CBFb FRET: 2; Runt-SMMHC FRET: 4; AI-2 QS mod: 18

How did Cc1ccc(S(=O)(=O)C(C#N)c2nc3ccccc3nc2N2CCN(C)CC2)cc1 (configuration not stated) do in these assays?
Wee1 stabilizer: 1; proKLK7 act: 2; RanGTP-Imp inh: 64*; Runt-CBFb FRET: 57*; Runt-SMMHC FRET: 79*; AI-2 QS mod: 8
